# Assay outcomes (PubChem BioAssay)
# Only some compounds are listed: those with a hit (about 5.8% of all), similar ones and a draw of the others.
# 14-3-3 Bad PPI: disrupts binding of bovine 14-3-3 zeta to phospho-Bad peptide. P63103. TR-FRET 14-3-3zeta/Dy647-pBad peptide displacement, 1 h. inhibition, % at 21.7 µM. hit rate 0.71% among 220,000. AID 781;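 active means inhibition above about 70%, limit read from the data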;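 further: 0% = full 14-3-3 plus peptide FRET controls and 100% = background without 14-3-3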
# Cl transport mod: modulates chloride dependent transport by human KCC2 | Q9H2X9 | KCC2 cells, thallium flux FluoZin-2 fluorescence | B-score of Tl+ flux slope (higher = more flux/activation; lower = inhibition) at 10 µM | hit rate 2.2% among 190,000;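 active means thallium flux slope and its plate-corrected score both differing from the plate sample mean at a set confidence after two filtering rounds, in either direction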;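 further: slope of fluorescence scaled to starting intensity during 10 to 20 s after thallium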
# WT yeast gro inh: growth inhibition of WT yeast, mitochondrial fusion screen; mitochondrial fusion phenotypic screen, WT strain; hit rate 2.1% among 190,000; AID 1362; inhibition, % at 10 µM; in the data active means inhibition above about 58%; tested in S. cerevisiae
# RBBP9 inh: human RBBP9 hydrolase inhibition. inhibition, % at 7.94 µM. hit rate 0.2% among 220,000. recombinant RBBP9, FP-Rh probe fluorescence polarization;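 active means inhibition above the campaign mean of all tested compounds plus 3 SD, cut at about 14% in these data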;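 further: plate controls were DMSO wells with RBBP9 for no effect and wells lacking RBBP9 protein for full effect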
#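 Measured by – fluorescence polarization · Test system – RBBP9 protein · Input – 2.5 µM RBBP9 dispensing solution, before mixing · Measure – percent inhibition from mP, scaled between DMSO and no-protein wells · Benchmarks – DMSO-treated enzyme wells and wells lacking RBBP9 · Times – preincubation 30 min plus labeling 45 min at 25 °C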
# ROMK primary: modulators of human ROMK potassium channel. P48048. Tet-inducible ROMK, thallium flux fluorescence; actives lie on both sides. B-score at 10 µM. hit rate 2% among 130,000. AID 1918;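 active means signal ratio slope over the read window, or its plate-corrected B-score, at least 3 SD from the plate mean, either direction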;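 further: B-score of the F/F0 ratio slope over 7 to 12 s after thallium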
# NCF1 inh: p47phox (human) inhibition | hit rate 0.53% among 220,000 | p47phox/p22phox peptide binding, fluorescence polarization, 2 h | AID 1274 | inhibition, % at 24.7 µM;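 active means inhibition above about 30%, limit read from the data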;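 further: 0% = p47phox with labelled peptide and 100% = labelled peptide alone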
# KCC2 sec1: confirmation of human KCC2 transport modulators; shares compounds with Cl transport mod; normalised thallium flux (F/F0 slope) at 10 µM; hit rate 15% among 3,700; HEK293-KCC2, thallium flux, FluoZin2 fluorescence; hits give high values;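 active means thallium flux slope above the same plate's solvent-only control mean plus 3 SD; inconclusive means the two replicate wells disagree; inactive means no significant difference from solvent-only control wells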
# KCC2 bumet counter: thallium flux despite bumetanide block in KCC2 cells, secondary assay 3 | shares compounds with Cl transport mod | AID 1714 | normalized thallium flux at 10 µM | HEK293-KCC2 + bumetanide/ouabain, thallium flux FluoZin2; hits give high values | hit rate 49% among 3,700;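 active means thallium entry rate above the same plate's blocked-transporter control wells by more than 3 SD; inconclusive means the two repeat wells disagree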;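 further: raw slope of fluorescence over initial fluorescence between 10 and 20 s after thallium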
# KCC2 secondary2: confirmation of human KCC2 transport modulators; shares compounds with Cl transport mod; normalized thallium flux at 10 µM; hit rate 23% among 3,700; HEK293-KCC2, thallium flux FluoZin2 fluorescence; actives lie on both sides; F/F0 rise rate, 10–20 s post-thallium;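 active means thallium flux slope more than 3 SD above or below the plate's solvent-only control mean, mostly below; inconclusive means the two repeat wells disagreed; inactive means no significant shift from solvent-only controls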;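 further: raw slope with 0.1% DMSO as baseline and bumetanide as block control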
# HEK293 Tl flux: counter-screen for KCC2 modulators: effect in parental HEK293 cells; shares compounds with Cl transport mod; hit rate 46% among 3,700; thallium flux rate (normalised fluorescence) at 10 µM; thallium flux FluoZin2, ouabain; baseline-ratio fluorescence slope, 10–20 s after thallium;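 active means thallium flux rate significantly above the same plate's solvent-only control wells, beyond their mean plus 3 SD; inconclusive means the two replicate wells gave conflicting results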
# KCC2 retest ouab: modulates human KCC2 on retest with ouabain; shares compounds with Cl transport mod; HEK293-KCC2, thallium flux FluoZin2 fluorescence; bidirectional: low = inhibitor, high = activator; raw Tl+ flux slope (below DMSO = inhibition, above = activation) at 10 µM; hit rate 48% among 3,700;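 active means thallium flux slope beyond 3 SD from same-plate DMSO control mean in most replicates, usually higher, sometimes lower; inconclusive means repeat tests gave conflicting results; inactive means no significant difference from controls in most replicates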;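 further: slope of initial-normalized fluorescence between seconds 10 and 20 after thallium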
# HEK counter2: counter-screen for KCC2 modulators: effect in parental HEK293 cells. shares compounds with Cl transport mod. thallium flux FluoZin-2 fluorescence slope. thallium flux slope at 10 µM. hit rate 33% among 3,700;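 active means thallium flux slope above the same plate's solvent-control mean plus 3 SD in both duplicate wells; inconclusive means duplicate wells that disagreed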;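 further: run without ouabain in cells lacking the KCC2 cotransporter; slope of fluorescence scaled to its starting value between 10 and 20 s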
# Active calls of the source: *; i = inactive; u = inconclusive; x = not tested or not shown.
SMILES,14-3-3 Bad PPI,Cl transport mod,WT yeast gro inh,RBBP9 inh,ROMK primary,NCF1 inh,KCC2 sec1,KCC2 bumet counter,KCC2 secondary2,HEK293 Tl flux,KCC2 retest ouab,HEK counter2
CCC(C)C(N)C(=O)NC(CCC(=O)OCc1ccccc1)C(N)=O (stereo unspecified),-15,x,3,-4,-0.0014,-9,x,x,x,x,x,x
CCCCC(=O)Nc1ccc(NC(=O)c2ccc([N+](=O)[O-])cc2)cc1OC,5,-0.45,5,-6,0.28,-2,x,x,x,x,x,x
COc1ccc(NC(=O)C(=O)N/N=C/c2cccnc2)c(OC)c1,10,7.7*,-5,-2,0.32,-6,0.0058,u,0.03,0.0086,0.021,0.012
Cc1cccc(C(=O)Nc2cccc(C(=O)N3CCOCC3)c2)c1,0,4.3*,4,-7,-1,-4,0.017,0.0047,0.032,0.0078,0.018,0.01
CC(C)CCSc1nc2[nH]ncc2c(=O)[nH]1,-1,-0.054,3,-7,1.1,-3,x,x,x,x,x,x
COc1ccccc1-c1nnc(SCC(=O)NCc2cccs2)n1N,-3,0.12,-19,-2,-0.022,-9,x,x,x,x,x,x
O=S(=O)(Nc1ncnc2sc3c(c12)CCC3)c1ccc2ccccc2c1,6,-3.1*,12,-5,-0.21,-17,0.0076,0.0056*,0.029,0.0076,0.016,0.01
Cc1ccc(N(CC(=O)NCCSc2ccccn2)S(=O)(=O)c2ccc(F)cc2)cc1,3,-4.2*,-5,-12,-0.99,-20,0.0067,0.005,0.026*,0.0069,u,0.01
CCn1c(O)c(N=NC(=S)NCC2CCCO2)c2ccccc21 (stereo unspecified),-21,53*,16,0,0.69,9,0.0071,0.078*,0.058*,0.055*,0.067*,0.056*
O=C(CCc1nnc(COc2ccccc2)o1)NCc1ccc(Cl)s1,6,-1.2,2,-3,1.2,-9,x,x,x,x,x,x
O=C(c1ccc(COc2ccccc2Cl)o1)N1CCN(Cc2ccc3c(c2)OCO3)CC1,2,-1.6,39,-6,-0.96,-4,0.007,0.0056,0.029,0.0062,u,0.01
CC(C)n1c(=O)[nH]c2ccccc21,2,0.11,-1,1,x,-4,x,x,x,x,x,x
CC(=O)NCc1ccc(S(=O)(=O)NC(C(=O)O)C(C)C)cc1 (stereo unspecified),-13,-0.45,-2,-6,-0.66,-4,x,x,x,x,x,x
CCOC(=O)C1=C(O)/C(=C/c2cn(CC(=O)N3CCCC3)c3ccccc23)SC1=Nc1ccccc1,-5,-0.94,-3,-9,0.52,-26,x,x,x,x,x,x
Cc1ccc(S(=O)(=O)/N=c2\ccc(Cl)cn2C(F)F)cc1,-12,0.22,-8,-6,0.28,-15,x,x,x,x,x,x
O=C(Nc1nc2ccccc2s1)C1CCCN1S(=O)(=O)c1ccc(Cl)cc1 (stereo unspecified),-1,x,x,-5,x,-6,0.0073,0.0048,0.03,0.0083,0.018,0.011
Cc1ccc(-c2nn(-c3ccccc3)cc2/C=N/NC(=O)c2ccc(Br)o2)cc1,-9,3.2*,6,-9,x,-7,0.0078,0.0066*,0.033,0.01*,0.021,0.014*
Cc1cc2cc(C(c3nnnn3Cc3ccccc3)N3CCc4ccccc43)c(=O)[nH]c2cc1C (stereo unspecified),-22,x,-2,-5,0.74,-57,0.013,0.0042,0.027,0.0072,0.014*,0.01
CN(C)CCCN(C(=O)CCc1ccccc1)c1nc2ccc(Br)cc2s1,-13,1.6,92,-2,-0.082,-15,x,x,x,x,x,x
Nc1c(C(=O)O)sc2nc(-c3ccccc3)cc(-c3ccc(F)cc3)c12,-1,-5.4*,x,-16,-0.34,-22,0.0089,0.012*,0.028,0.0069,0.012*,0.01
COc1ccccc1NC(=O)c1ccc(COc2ccccc2OC)o1,x,-3.7*,-1,-4,x,21,0.0054,u,u,0.0067,u,0.011
O=C(NC(=S)Nc1ccc(-c2nc3ncccc3o2)cc1)c1ccccc1F,25,4.7*,0,4,0.012,14,0.0081,0.013*,0.033,0.011*,u,0.011
CC(=O)c1ccc(NC(=O)C(C)N2CCN(C/C=C/c3ccccc3)CC2)cc1 (stereo unspecified),-15,2.6,-19,0,-2.1,-14,x,x,x,x,x,x
COC(=O)Cn1c2ccccc2c2nc(=O)cc(C)n21,-3,0.44,-1,3,-0.81,7,x,x,x,x,x,x
COc1ccc(CNC(=S)NC(C)CCc2ccccc2)cc1 (stereo unspecified),-19,-4.9*,71*,5,-0.26,-10,0.0053*,u,u,0.0058*,0.013*,0.0098
SMILES,14-3-3 Bad PPI,Cl transport mod,WT yeast gro inh,RBBP9 inh,ROMK primary,NCF1 inh,KCC2 sec1,KCC2 bumet counter,KCC2 secondary2,HEK293 Tl flux,KCC2 retest ouab,HEK counter2
Cc1ccc(C(=O)Nc2nc(=O)n(C(=O)CC(C)C)s2)cc1,43,-2.2,0,-9,x,3,x,x,x,x,x,x
CCOC(=O)CC1Sc2ccccc2NC1=S (stereo unspecified),-6,6.9*,x,-11,x,-11,0.011,0.024*,0.036,u,0.031*,u
COc1ccccc1N1C(=S)N=C(Nc2c(C)cccc2C)C12CCCC2,-9,6.2*,x,-8,x,-1,0.011,0.048*,0.035,0.015*,0.025,0.012*
CC1=CN2C(=N)/C(=C/c3ccc(Sc4ccc(Cl)cc4)o3)C(=O)N=C2S1,1,9.2*,24,-6,x,-35,0.0099,0.014*,0.033,0.013*,0.024,0.011
Cc1ccc(NC(=O)CSc2ncc3ccccn23)cc1C,-5,-0.5,-1,-6,-1.1,-1,x,x,x,x,x,x
CN1/C(=C/C=C(C#N)C#N)C(C)(C)c2ccccc21,-19,i,-9,-4,x,-337,x,x,x,x,x,x
C=CCOC(=O)C1=C(C)NC(C)=C(C(=O)OCC=C)C1c1cn(-c2ccccc2)nc1-c1ccco1,-8,0.055,-7,-10,0.65,-10,x,x,x,x,x,x
